Measurements: ChEMBL document CHEMBL2384906, “Biological activity, design, synthesis and structure activity relationship of some novel derivatives of curcumin containing sulfonamides” (Eur J Med Chem, 2013)
In brackets after ≈: the same amount, converted by molar mass. Activity calls are given as the source filed them. The rule behind the calls is not given here.

Tests used:
Staphylococcus aureus [1] = test: Antimicrobial activity against Staphylococcus aureus ATCC 11632 assessed as diameter of inhibition zone at 40 uM after 24 hrs by Kirby -Baur disc diffusion method; type: functional; conditions: ATCC 11632, 24 h, read-out: DIZ
How it was run: (§1)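 Kirby-Bauer disc diffusion was used. Acetone stocks (160 µM) were serially doubled down to 80, 40 and 20 µM. 4 µL of each went onto 5 mm sterile paper discs, which were dried 30 min at 50 °C. Inoculum was 1.5 × 10⁸ CFU/mL diluted to 3 × 10² CFU/mL, and 50 µL was spread on Mueller-Hinton agar. After 24 h at 37 °C the inhibition-zone diameter was measured. Ciprofloxacin served as positive control.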

QG-56 = test: Cytotoxicity against human QG56 cells after 24 hrs by MTT assay; type: functional, cell-based
How it was run: (§2)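 The MTT assay seeded 5 × 10⁴ cells per well and grew them 24 h in RPMI 1640 with compound at 2.5–200 µM. Medium without cells was the blank and adriamycin the positive control. MTT was added for 4 h at 37 °C, formazan was solubilised, and absorbance was read at 570 nm. IC50 is the concentration that cuts viability 50% against untreated cells.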

Aspergillus flavus [2] = test: Antifungal activity against Aspergillus flavus MTCC 1021 assessed as zone of inhibition at 80 uM after 48 hrs by disc diffusion method; type: functional; conditions: MTCC 1021, 48 h, read-out: IZ
How it was run: (§3)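 Spores from 4-day potato dextrose agar cultures, suspended in sterile water at 1.5 × 10⁵ CFU/mL. 0.2 mL was spread on potato dextrose agar. 5 mm filter-paper discs soaked with test compound were laid on the lawn. Incubation was 48 h at 28 °C, then the inhibition zone was measured in mm. Fluconazole was the positive control and acetone the negative control.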

Salmonella typhi [3] = test: Antimicrobial activity against Salmonella typhi ATCC 23564 after 24 hrs by broth micro serial dilution method; type: functional, Salmonella enterica subsp. enterica serovar Typhi; conditions: Salmonella enterica, ATCC 23564, 24 h
Pseudomonas aeruginosa [4] = test: Antimicrobial activity against Pseudomonas aeruginosa ATCC 15499 assessed as diameter of inhibition zone at 40 uM after 24 hrs by Kirby -Baur disc diffusion method; type: functional; conditions: ATCC 15499, 24 h, read-out: DIZ; how it was run: as §1
Bacillus cereus [5] = test: Antimicrobial activity against Bacillus cereus MTCC 7350 assessed as diameter of inhibition zone at 40 uM after 24 hrs by Kirby -Baur disc diffusion method; type: functional; conditions: MTCC 7350, 24 h, read-out: DIZ; how it was run: as §1
Pseudomonas aeruginosa [6] = test: Antimicrobial activity against Pseudomonas aeruginosa ATCC 15499 assessed as diameter of inhibition zone at 20 uM after 24 hrs by Kirby -Baur disc diffusion method; type: functional; conditions: ATCC 15499, 24 h, read-out: DIZ; how it was run: as §1
Bacillus cereus [7] = test: Antimicrobial activity against Bacillus cereus MTCC 7350 after 24 hrs by broth micro serial dilution method; type: functional; conditions: MTCC 7350, 24 h
How it was run: (§4)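 This was broth microdilution in autoclaved Mueller-Hinton broth. 150 µL of compound per well was serially diluted […], and 50 µL of test organism was added. Plates were incubated 24 h at 37 °C and optical density was read.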

Aspergillus niger [8] = test: Antifungal activity against Aspergillus niger MTCC 1108 assessed as zone of inhibition at 80 uM after 48 hrs by disc diffusion method; type: functional; conditions: MTCC 1108, 48 h, read-out: IZ; how it was run: as §3
Aspergillus niger [9] = test: Antifungal activity against Aspergillus niger MTCC 1108 assessed as zone of inhibition at 40 uM after 48 hrs by disc diffusion method; type: functional; conditions: MTCC 1108, 48 h, read-out: IZ; how it was run: as §3
Aspergillus flavus [10] = test: Antifungal activity against Aspergillus flavus MTCC 1021 assessed as zone of inhibition at 20 uM after 48 hrs by disc diffusion method; type: functional; how it was run: as §3
Salmonella typhi [11] = test: Antimicrobial activity against Salmonella typhi ATCC 23564 assessed as diameter of inhibition zone at 80 uM after 24 hrs by Kirby -Baur disc diffusion method; type: functional, Salmonella enterica subsp. enterica serovar Typhi; conditions: Salmonella enterica, ATCC 23564, 24 h; read-out: DIZ
Curvularia lunata [12] = test: Antifungal activity against Curvularia lunata MTCC 581 assessed as zone of inhibition at 20 uM after 48 hrs by disc diffusion method; type: functional; conditions: MTCC 581, 48 h, read-out: IZ; how it was run: as §3
Trichoderma viride [13] = test: Antifungal activity against Trichoderma viride MTCC 1107 assessed as zone of inhibition at 40 uM after 48 hrs by disc diffusion method; type: functional; conditions: MTCC 1107, 48 h, read-out: IZ; how it was run: as §3
Staphylococcus aureus [14] = test: Antimicrobial activity against Staphylococcus aureus ATCC 11632 assessed as diameter of inhibition zone at 20 uM after 24 hrs by Kirby -Baur disc diffusion method; type: functional; conditions: ATCC 11632, 24 h, read-out: DIZ; how it was run: as §1
Escherichia coli [15] = test: Antimicrobial activity against Escherichia coli ATCC 35218 after 24 hrs by broth micro serial dilution method; type: functional; conditions: ATCC 35218, 24 h; how it was run: as §4
Mus musculus = test: Antiinflammatory activity in mouse assessed as inhibition of carrageenan-induced increase in paw volume at 200 mg/kg administered 1 hr prior to carrageenan challenge measured after 3 hrs relative to control; type: functional
How it was run: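 Mice were fasted 2 h and placed in groups of five. Controls received saline i.p. Phenylbutazone was given at 100 mg/kg i.p., curcumin at 200 mg/kg i.p., and derivatives at 200 mg/kg. After 1 h, 0.1 mL of 1% carrageenan in saline was injected subplantar into the right hind paw. Paw volume was followed by plethysmometer for 3 h, and % inhibition was calculated as (Vc − Vt)/Vc × 100.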

Curvularia lunata [16] = test: Antifungal activity against Curvularia lunata MTCC 581 after 48 hrs; type: functional; conditions: MTCC 581, 48 h
Curvularia lunata [17] = test: Antifungal activity against Curvularia lunata MTCC 581 assessed as zone of inhibition at 40 uM after 48 hrs by disc diffusion method; type: functional; conditions: MTCC 581, 48 h, read-out: IZ; how it was run: as §3
Escherichia coli [18] = test: Antimicrobial activity against Escherichia coli ATCC 35218 assessed as diameter of inhibition zone at 40 uM after 24 hrs by Kirby -Baur disc diffusion method; type: functional; conditions: ATCC 35218, 24 h, read-out: DIZ; how it was run: as §1
HCT-116 = test: Cytotoxicity against human HCT116 cells after 24 hrs by MTT assay; type: functional, cell-based; how it was run: as §2
Aspergillus flavus [19] = test: Antifungal activity against Aspergillus flavus MTCC 1021 assessed as zone of inhibition at 40 uM after 48 hrs by disc diffusion method; type: functional; conditions: MTCC 1021, 48 h, read-out: IZ; how it was run: as §3
Bacillus cereus [20] = test: Antimicrobial activity against Bacillus cereus MTCC 7350 assessed as diameter of inhibition zone at 80 uM after 24 hrs by Kirby -Baur disc diffusion method; type: functional; conditions: MTCC 7350, 24 h, read-out: DIZ; how it was run: as §1
Aspergillus niger [21] = test: Antifungal activity against Aspergillus niger MTCC 1108 assessed as zone of inhibition at 20 uM after 48 hrs by disc diffusion method; type: functional; conditions: MTCC 1108, 48 h, read-out: IZ; how it was run: as §3
Escherichia coli [22] = test: Antimicrobial activity against Escherichia coli ATCC 35218 assessed as diameter of inhibition zone at 20 uM after 24 hrs by Kirby -Baur disc diffusion method; type: functional; conditions: ATCC 35218, 24 h, read-out: DIZ; how it was run: as §1
HeLa = test: Cytotoxicity against human HeLa cells after 24 hrs by MTT assay; type: functional, cell-based; how it was run: as §2
Aspergillus flavus [23] = test: Antifungal activity against Aspergillus flavus MTCC 1021 after 48 hrs; type: functional; conditions: MTCC 1021, 48 h
Pseudomonas aeruginosa [24] = test: Antimicrobial activity against Pseudomonas aeruginosa ATCC 15499 assessed as diameter of inhibition zone at 80 uM after 24 hrs by Kirby -Baur disc diffusion method; type: functional; conditions: ATCC 15499, 24 h, read-out: DIZ; how it was run: as §1
Trichoderma viride [25] = test: Antifungal activity against Trichoderma viride MTCC 1107 assessed as zone of inhibition at 80 uM after 48 hrs by disc diffusion method; type: functional; conditions: MTCC 1107, 48 h, read-out: IZ; how it was run: as §3
Curvularia lunata [26] = test: Antifungal activity against Curvularia lunata MTCC 581 assessed as zone of inhibition at 80 uM after 48 hrs by disc diffusion method; type: functional; conditions: MTCC 581, 48 h, read-out: IZ; how it was run: as §3
Staphylococcus aureus [27] = test: Antimicrobial activity against Staphylococcus aureus ATCC 11632 after 24 hrs by broth micro serial dilution method; type: functional; conditions: ATCC 11632, 24 h; how it was run: as §4
Bacillus cereus [28] = test: Antimicrobial activity against Bacillus cereus MTCC 7350 assessed as diameter of inhibition zone at 20 uM after 24 hrs by Kirby -Baur disc diffusion method; type: functional; how it was run: as §1
Salmonella typhi [29] = test: Antimicrobial activity against Salmonella typhi ATCC 23564 assessed as diameter of inhibition zone at 20 uM after 24 hrs by Kirby -Baur disc diffusion method; type: functional, Salmonella enterica subsp. enterica serovar Typhi; conditions: Salmonella enterica, ATCC 23564, 24 h; read-out: DIZ
Pseudomonas aeruginosa [30] = test: Antimicrobial activity against Pseudomonas aeruginosa ATCC 15499 after 24 hrs by broth micro serial dilution method; type: functional; conditions: ATCC 15499, 24 h; how it was run: as §4
Trichoderma viride [31] = test: Antifungal activity against Trichoderma viride MTCC 1107 after 48 hrs; type: functional; conditions: MTCC 1107, 48 h
Trichoderma viride [32] = test: Antifungal activity against Trichoderma viride MTCC 1107 assessed as zone of inhibition at 20 uM after 48 hrs by disc diffusion method; type: functional; conditions: MTCC 1107, 48 h, read-out: IZ; how it was run: as §3
Staphylococcus aureus [33] = test: Antimicrobial activity against Staphylococcus aureus ATCC 11632 assessed as diameter of inhibition zone at 80 uM after 24 hrs by Kirby -Baur disc diffusion method; type: functional; conditions: ATCC 11632, 24 h, read-out: DIZ; how it was run: as §1
HepG2 = test: Cytotoxicity against human HepG2 cells after 24 hrs by MTT assay; type: functional, cell-based; how it was run: as §2
Salmonella typhi [34] = test: Antimicrobial activity against Salmonella typhi ATCC 23564 assessed as diameter of inhibition zone at 40 uM after 24 hrs by Kirby -Baur disc diffusion method; type: functional, Salmonella enterica subsp. enterica serovar Typhi; conditions: Salmonella enterica, ATCC 23564, 24 h; read-out: DIZ
Aspergillus niger [35] = test: Antifungal activity against Aspergillus niger MTCC 1108 after 48 hrs; type: functional; conditions: MTCC 1108, 48 h
Escherichia coli [36] = test: Antimicrobial activity against Escherichia coli ATCC 35218 assessed as diameter of inhibition zone at 80 uM after 24 hrs by Kirby -Baur disc diffusion method; type: functional; conditions: ATCC 35218, 24 h, read-out: DIZ; how it was run: as §1

For COc1cc(/C=C/C(O)=C/C(/C=C/c2ccc(O)c(OC)c2)=N/c2ccc(S(=O)(=O)Nc3nc(C)cc(C)n3)cc2)ccc1O, the zone of inhibition at 40 µM (Staphylococcus aureus [1]) was 18 mm, the IC50 (QG-56) was 50 µM and the zone of inhibition at 80 µM (Aspergillus flavus [2]) was 11 mm. For the same compound, the MIC (Salmonella typhi [3]) was 20 µM (≈ 12.6 µg/mL), the zone of inhibition at 40 µM (Pseudomonas aeruginosa [4]) was 16 mm and the zone of inhibition at 40 µM (Bacillus cereus [5]) was 9 mm. The zone of inhibition at 20 µM (Pseudomonas aeruginosa [6]) was 10 mm, the MIC (Bacillus cereus [7]) was 20 µM (≈ 12.6 µg/mL) and the zone of inhibition at 80 µM (Aspergillus niger [8]) was 16 mm. For the same compound, the zone of inhibition at 40 µM (Aspergillus niger [9]) was 14 mm, the “inhibition zone (IZ)” value (Aspergillus flavus [10]) was “inactive” and the zone of inhibition at 80 µM (Salmonella typhi [11]) was 17 mm. For the same compound, the zone of inhibition at 20 µM (Curvularia lunata [12]) was 12 mm, the zone of inhibition at 40 µM (Trichoderma viride [13]) was 19 mm and the zone of inhibition at 20 µM (Staphylococcus aureus [14]) was 16 mm. The MIC (Escherichia coli [15]) was 20 µM (≈ 12.6 µg/mL), the inhibition in vivo at 200 mg/kg (Mus musculus) was 38.7% and the MIC (Curvularia lunata [16]) was 20 µM (≈ 12.6 µg/mL). For the same compound, the zone of inhibition at 40 µM (Curvularia lunata [17]) was 16 mm, the zone of inhibition at 40 µM (Escherichia coli [18]) was 21 mm and the IC50 (HCT-116) was 25 µM. The zone of inhibition at 40 µM (Aspergillus flavus [19]) was 9 mm, the zone of inhibition at 80 µM (Bacillus cereus [20]) was 12 mm and the zone of inhibition at 20 µM (Aspergillus niger [21]) was 12 mm. It also gave a zone of inhibition at 20 µM (Escherichia coli [22]) of 21 mm, an IC50 (HeLa) of 25 µM and an MIC (Aspergillus flavus [23]) greater than 80 µM. It also gave a zone of inhibition at 80 µM (Pseudomonas aeruginosa [24]) of 19 mm, a zone of inhibition at 80 µM (Trichoderma viride [25]) of 22 mm and a zone of inhibition at 80 µM (Curvularia lunata [26]) of 19 mm. For the same compound, the MIC (Staphylococcus aureus [27]) was 20 µM (≈ 12.6 µg/mL), the “diameter of the inhibition zone (DIZ)” value (Bacillus cereus [28]) was “inactive” and the zone of inhibition at 20 µM (Salmonella typhi [29]) was 10 mm. It also gave an MIC (Pseudomonas aeruginosa [30]) of 20 µM (≈ 12.6 µg/mL), an MIC (Trichoderma viride [31]) of 20 µM (≈ 12.6 µg/mL) and a zone of inhibition at 20 µM (Trichoderma viride [32]) of 18 mm. It also gave a zone of inhibition at 80 µM (Staphylococcus aureus [33]) of 22 mm, an IC50 (HepG2) of 25 µM and a zone of inhibition at 40 µM (Salmonella typhi [34]) of 14 mm. The MIC (Aspergillus niger [35]) was 20 µM (≈ 12.6 µg/mL) and the zone of inhibition at 80 µM (Escherichia coli [36]) was 23 mm.
